Assay results taken from ChEMBL document CHEMBL3045496, “Antifeedant activity of ethanolic extract from Flourensia oolepis and isolation of pinocembrin as its active principle compound” (2009).
Activity calls are given as the source filed them. The calls are words filed in the database; no cut-off is given here.

Tests used:
[1] = test system: Epilachna; assay: Antifeedant activity against third-instar Epilachna paenulata measured assessed per cm2 leaf disk after 24 hr by leaf disk choice test; format: functional
Summary of the method: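 Two Cucurbita maxima seedling cotyledons in a Petri dish under a glass disk with two 1 cm2 holes: one solvent-treated, one solvent-control. A single larva is placed equidistant between them and feeds for 24 h. Area eaten is estimated visually by quarters, always by the same operator. AI% = [1−(T/C)]×100; means of 10 replicates.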

[2] = test system: Epilachna; assay: Antifeedant activity against third-instar Epilachna paenulata measured assessed per cm2 leaf disk; format: functional
[3] = test system: Xanthogaleruca luteola; assay: Antifeedant activity against adult Xanthogaleruca luteola assessed per cm2 leaf disk after 24 hr by leaf-disk choice test
[4] = test system: Xanthogaleruca luteola; assay: Antifeedant activity against adult Xanthogaleruca luteola measured at 10 ug/cm2 leaf disk after 24 hr by leaf-disk choice test relative to control
[5] = test system: Xanthogaleruca luteola; assay: Antifeedant activity against adult Xanthogaleruca luteola measured at 1 ug/cm2 leaf disk after 24 hr by leaf-disk choice test relative to control
[6] = test system: Epilachna; assay: Antifeedant activity against third-instar Epilachna paenulata measured at 10 ug/cm2 leaf disk after 24 hr by leaf-disk choice test relative to control; format: functional
[7] = test system: Epilachna; assay: Antifeedant activity against third-instar Epilachna paenulata measured at 100 ug/cm2 leaf disk after 24 hr by leaf-disk choice test relative to control; format: functional
[8] = test system: Xanthogaleruca luteola; assay: Antifeedant activity against adult Xanthogaleruca luteola measured at 5 ug/cm2 leaf disk after 24 hr by leaf-disk choice test relative to control
[9] = test system: Epilachna; assay: Antifeedant activity against third-instar Epilachna paenulata measured at 5 ug/cm2 leaf disk after 24 hr by leaf-disk choice test relative to control; format: functional
[10] = test system: Spodoptera frugiperda; assay: Antifeedant activity against third-instar Spodoptera frugiperda (fall armyworm) measured at 100 ug/cm2 leaf disk after 3 to 4 hr by leaf-disk choice test relative to control; format: functional
Summary of the method: (§1)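 Two-choice leaf-disk assay with third-instar larvae collected in the field and kept on pumpkin for 2–3 days beforehand. Treated and solvent-control 1 cm2 disks of C. maxima cotyledon are offered together, and the area of each consumed (0–100%) is scored visually by quarters by the same operator. AI% = [1−(T/C)]×100; means of 10 replicates.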

[11] = test system: Xanthogaleruca luteola; assay: Antifeedant activity against adult Xanthogaleruca luteola measured at 100 ug/cm2 leaf disk after 24 hr by leaf-disk choice test relative to control
[12] = test system: Spodoptera frugiperda; assay: Antifeedant activity against third-instar Spodoptera frugiperda (fall armyworm) measured at 5 ug/cm2 leaf disk after 3 to 4 hr by leaf-disk choice test relative to control; format: functional; summary of the method: as §1
[13] = test system: Xanthogaleruca luteola; assay: Antifeedant activity against adult Xanthogaleruca luteola measured at 50 ug/cm2 leaf disk after 24 hr by leaf-disk choice test relative to control
[14] = test system: Spodoptera frugiperda; assay: Antifeedant activity against third-instar Spodoptera frugiperda (fall armyworm) measured at 50 ug/cm2 leaf disk after 3 to 4 hr by leaf-disk choice test relative to control; format: functional; summary of the method: as §1
[15] = test system: Epilachna; assay: Antifeedant activity against third-instar Epilachna paenulata measured at 50 ug/cm2 leaf disk after 24 hr by leaf-disk choice test relative to control; format: functional
[16] = test system: Epilachna; assay: Antifeedant activity against third-instar Epilachna paenulata measured at 1 ug/cm2 leaf disk after 24 hr by leaf disk choice test relative to control; format: functional
[17] = test system: Spodoptera frugiperda; assay: Antifeedant activity against third-instar Spodoptera frugiperda (fall armyworm) assessed per cm2 leaf disk after 3 to 4 hr by leaf-disk choice test; format: functional
[18] = test system: Spodoptera frugiperda; assay: Antifeedant activity against third-instar Spodoptera frugiperda (fall armyworm) measured at 10 ug/cm2 leaf disk after 3 to 4 hr by leaf-disk choice test relative to control; format: functional; summary of the method: as §1
[19] = test system: Spodoptera litura; assay: Antifeedant activity against third-instar Spodoptera litura assessed per cm2 leaf disk; format: functional

For `O=C1C[C@@H](c2ccc(O)cc2)Oc2cc(O)cc(O)c21` [NARINGENIN], the ED50 [1] was 160.15 µg.

Work on `CC(=O)O[C@@H]1C[C@H](O)[C@@]23CO[C@@H](O)[C@]1(C)[C@@H]2C[C@@H](O)[C@]1(C)[C@@H]3C(=O)[C@H](OC(C)=O)[C@@]2(C)[C@H](c3ccoc3)C[C@H]3O[C@]321` [TOOSENDANIN] yielded an ED50 [2] of 3.69 µg.

Work on `Oc1cc(O)c2c(c1)OC(c1ccc(O)c(O)c1)C(O)C2` (configuration not stated) [CATECHIN] yielded an ED50 [3] of 50.22 µg and an ED50 [1] of 47.6 µg.

Compound `O=C1C[C@@H](c2ccccc2)Oc2cc(O)cc(O)c21` [PINOCEMBRIN] has an AFI [4] of 62%, an AFI [5] of 0% and an AFI [6] of 62%. It also gave an AFI [7] of 99.1%, an AFI [8] of 62% and an AFI [9] of 21%. The AFI [10] was 92%, the AFI [11] was 98% and the AFI [12] was 21%. For the same compound, the AFI [13] was 94%, the AFI [14] was 91% and the ED50 [3] was 6.13 µg. It also gave an AFI [15] of 90%, an AFI [16] of 12% and an ED50 [17] of 8.86 µg. For the same compound, the AFI [18] was 70% and the ED50 [1] was 7.98 µg.

`C=C(C)[C@H]1Cc2c(ccc3c2O[C@@H]2COc4cc(OC)c(OC)cc4[C@@H]2C3=O)O1` [ROTENONE] showed an ED50 [19] of 59.1 µg.

Compound `O=c1cc(-c2ccccc2)oc2cc(O)cc(O)c12` [CHRYSIN] has an ED50 [19] of 635 µg.

Work on `COc1ccc(-c2oc3c(OC)c(OC)c(OC)c(O)c3c(=O)c2OC)cc1` [5-HYDROXYAURANETIN] yielded an ED50 [19] of 42.8 µg.

With `O=c1c(O)c(-c2ccc(O)c(O)c2)oc2cc(O)cc(O)c12` [QUERCETIN] the ED50 [3] was 178.52 µg, the Activity [19] was “inactive” and the ED50 [1] was 9.26 µg.

`CC(=O)O[C@@H]1C[C@H](O)[C@@]23COC(O)[C@]1(C)[C@@H]2C[C@@H](O)[C@]1(C)[C@@H]3[C@H](O)C(=O)[C@@]2(C)[C@H](c3ccoc3)C[C@H]3O[C@@]312` (some centres not stated) [MELIARTENIN] showed an ED50 [2] of 0.8 µg.

`O=c1cc(-c2ccccc2)oc2ccccc12` [FLAVONE] gave an ED50 [19] of 24.6 µg.

Compound `COc1c(OC)c(O)c2c(=O)c(OC)c(-c3ccccc3)oc2c1OC` has an ED50 [19] of 7.16 µg.

`C[C@@H]1CC[C@H]2[C@@H](C)C(=O)O[C@@H]3O[C@@]4(C)CC[C@@H]1[C@]32OO4` [ARTEMISININ] gave an ED50 [2] of 14.7 µg.

With `C/C=C(\C)C(=O)O[C@H]1C[C@@H](OC(C)=O)[C@@]2(C(=O)OC)CO[C@H]3[C@@H](O)[C@@](C)([C@]45O[C@@]4(C)[C@@H]4C[C@H]5O[C@@H]5OC=C[C@@]54O)[C@H]4[C@]1(CO[C@]4(O)C(=O)OC)[C@@H]32` [AZADIRACHTIN A] the ED50 [1] was 0.59 µg.
